Results taken from ChEMBL document CHEMBL1649322, “Oral treatment options for ambulatory patients with urinary tract infections caused by extended-spectrum-beta-lactamase-producing Escherichia coli” (2010).
≈ marks a conversion by molar mass, not a printed value.

Key:
[1] = system: Escherichia coli; assay: Antimicrobial activity against xtended-spectrum-beta-lactamase-producing Escherichia coli obtained from urinary tract infection patient assessed as percent susceptible isolates by Etest; assay type: functional, Urine
Summary of the method: (§1)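 ESBL-producing E. coli isolates from urinary tract infections; ESBL expression confirmed by double-disk synergy test per 2007 CLSI guidelines. Verified isolates (n = 100) tested by Etest, alongside agar diffusion, for pivmecillinam, fosfomycin and ertapenem. Read-outs were MIC and susceptibility category (susceptible, reduced/intermediate, resistant), given as percent of isolates; mean MIC calculated for susceptible isolates.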

[2] = system: Escherichia coli; assay: Antimicrobial activity against xtended-spectrum-beta-lactamase-producing Escherichia coli obtained from urinary tract infection patient by Etest; assay type: functional; conditions: Urine; summary of the method: as §1

Compound | Activity [1] [%] | MIC [2] [µg/mL] | Activity ([1]; Urine) [%]
CC(C)(C)C(=O)OCOC(=O)[C@@H]1N2C(=O)[C@@H](/N=C/N3CCCCCC3)[C@H]2SC1(C)C [AMDINOCILLIN PIVOXIL] | 85 | 1.17 (≈ 2.66 µM) | 
O=C(O)c1cn(C2CC2)c2cc(N3CCNCC3)c(F)cc2c1=O [CIPROFLOXACIN] | 22 |  | 
C[C@@H](O)[C@H]1C(=O)N2C(C(=O)O)=C(S[C@@H]3CN[C@H](C(=O)Nc4cccc(C(=O)O)c4)C3)[C@H](C)[C@H]12 [ERTAPENEM] | 100 | 0.07 (≈ 0.147 µM) | 
C[C@@H]1O[C@@H]1P(=O)(O)O [FOSFOMYCIN] | 97 | 1.38 (≈ 10 µM) | 
O=C1CN(/N=C/c2ccc([N+](=O)[O-])o2)C(=O)N1 [NITROFURANTOIN] | 94 | 17 (≈ 71.5 µM) | 
GENTAMICIN |  |  | 78
